Active and inactive are the calls of the source. The calls are words filed in the database; no cut-off is given here.
Key:
[1] = Stability in human serum assessed as compound degradation measured at 2 mg/ml after 24 hrs at 37C by RP-HPLC analysis; type: ADME, cell-free
Procedure, shortened: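 Peptide at 2 mg/mL final in 25% (v/v) pooled human male AB serum, incubated at 37 °C for 24 h. Samples quenched with equal volume acetonitrile on ice for 20 min and centrifuged at 4 °C. Supernatant diluted to 0.1 mg/mL and run on RP-HPLC. Intact peptide estimated from peak area at 215 nm.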

[2] = In vivo stability in C57BL/6J mouse serum assessed as compound degradation measured at 5 mg/kg, iv after 15 mins by LC/MS/MS analysis; type: ADME, organism-based; conditions: 0.25 h
Procedure, shortened: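 Mice (C57BL/6J, 8 weeks old, 20–30 g), 4 male and 4 female per group, given one i.v. dose of 5 mg/kg. Submandibular blood drawn into EDTA tubes at 15 min, 30 min, 1, 2, 4, 8 and 24 h. Plasma protein precipitated with 9:1 acetonitrile/acetic acid on ice, centrifuged, and the supernatant analysed by LC/MS/MS.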

Mus musculus [3] = test: Hyperglycemic effect in C57BL/6J mouse assessed as increase in blood glucose level at 500 microg/kg, iv measured measured up to 60 mins by intraperitoneal insulin tolerance test; type: functional, organism-based; conditions: dose 500.0 µg/kg
Procedure, shortened: (§1)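 Wild-type 8-week-old female mice weighing 20–30 g, 7 groups of 5. Mice fasted 3 h, then given insulin (0.75 IU/kg). […] Blood glucose read with a glucometer at 15, 30 and 60 min post-injection.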

Mus musculus [4] = test: Hyperglycemic effect in C57BL/6J mouse assessed as increase in blood glucose level at 50 microg/kg, iv measured measured after 30 mins by intraperitoneal insulin tolerance test; type: functional, organism-based; conditions: dose 50.0 µg/kg
Procedure, shortened: (§2)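 Female C57BL/6J mice, 8 weeks old, 20–30 g, 5 per group. After a 3 h fast they received insulin 0.75 IU/kg, then a single i.v. dose of peptide (50 or 500 μg/kg) or saline. Blood glucose read by glucometer at 15, 30 and 60 min after injection.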

Mus musculus [5] = test: Hyperglycemic effect in C57BL/6J mouse assessed as increase in blood glucose level at 500 microg/kg, iv measured measured after 30 mins by intraperitoneal insulin tolerance test; type: functional, organism-based; conditions: dose 500.0 µg/kg; procedure, shortened: as §2
Mus musculus [6] = test: Hyperglycemic effect in C57BL/6J mouse assessed as increase in blood glucose level at 50 microg/kg, iv measured measured up to 60 mins by intraperitoneal insulin tolerance test; type: functional, organism-based; conditions: dose 50.0 µg/kg; procedure, shortened: as §1

| Sequence | Drug degradation [1] [%] | Stability [2] | Activity (Mus musculus [3]) | Activity (Mus musculus [4]) | Activity (Mus musculus [5]) | Activity (Mus musculus [6]) |
| --- | --- | --- | --- | --- | --- | --- |
| GLUCAGON [listing 1 of 2 here] | > 85 | Unstable | – | – | – | – |
| GLUCAGON [listing 2 of 2 here] | – | – | Active | Active | Active | Active |

— ChEMBL document CHEMBL5055645 (J Med Chem, 2021)
